Activity calls are given as the source filed them. The calls are words filed in the database; no cut-off is given here.
How the values were obtained:
Epilachna [1] = test: Antifeedant activity against third-instar larval stage of Epilachna paenulata infested cucurbita maxima leaves assessed as decrease in food consumption at 0.25 to 4 ug/cm2 measured after 48 hr by no choice leaf disk assay relative to untreated control; assay type: functional, organism-based
Procedure, shortened: (§1)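 No-choice test: four third-instar E. paenulata larvae per Petri dish fed C. maxima leaves (renewed every 48 h) with known amounts of compound or solvent applied by syringe. Six replicates per treatment, plus unfed starved controls. Leaf consumption, body weight and mortality recorded every 24 h.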

Epilachna [2] = test: Antifeedant activity against third-instar larval stage of Epilachna paenulata infested cucurbita maxima leaves assessed as decrease in food consumption at 0.25 to 4 ug/cm2 measured after 24 hr by no choice leaf disk assay relative to untreated control; assay type: functional, organism-based; procedure, shortened: as §1
Epilachna [3] = test: Antifeedant activity against third-instar larval stage of Epilachna paenulata infested cucurbita maxima leaves assessed as feeding reduction after 24 hr by leaf disk choice assay; assay type: functional
Procedure, shortened: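 Leaf-disk choice test: two C. maxima seedling cotyledons in a Petri dish under a glass disk with two 1 cm² holes. One third-instar larva placed equidistant from treated and solvent-control disks, fed 24 h. Area eaten estimated visually by quarters, always by the same operator. AI% = (1 − T/C) × 100; Wilcoxon signed paired rank test, α = 0.05.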

Epilachna [4] = test: Antifeedant activity against third-instar larval stage of Epilachna paenulata infested cucurbita maxima leaves assessed as increase in larval mortality measured at 96 hr by no choice leaf disk assay; assay type: functional
Procedure, shortened: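 Same no-choice setup (four third-instar larvae per dish, treated C. maxima leaves renewed every 48 h, six replicates, mortality scored every 24 h). LD50 derived by probit analysis of mortality at 96 h.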

Epilachna [5] = test: Antifeedant activity against third-instar larval stage of Epilachna paenulata infested cucurbita maxima leaves assessed as decrease in food consumption at 0.25 to 4 ug/cm2 measured after 6 days by no choice leaf disk assay relative to untreated control; assay type: functional, organism-based; procedure, shortened: as §1
Epilachna [6] = test: Antifeedant activity against third-instar larval stage of Epilachna paenulata infested cucurbita maxima leaves assessed as decrease in larval weight gain at 0.25 to 4 ug/cm2 measured after 144 hr by no choice leaf disk assay relative to untreated control; assay type: functional, organism-based; procedure, shortened: as §1
Epilachna [7] = test: Antifeedant activity against third-instar larval stage of Epilachna paenulata infested cucurbita maxima leaves assessed as decrease in larval weight gain at 1 to 4 ug/cm2 measured after 96 hr by no choice leaf disk assay relative to untreated control; assay type: functional, organism-based; procedure, shortened: as §1
Epilachna [8] = test: Antifeedant activity against third-instar larval stage of Epilachna paenulata infested cucurbita maxima leaves assessed as larval mortality at 0.25 to 4 ug/cm2 measured after 24 hr by no choice leaf disk assay relative to untreated control; assay type: functional; procedure, shortened: as §1

Q: What does the source list for `C/C=C(\C)C(=O)O[C@H]1C[C@@H](OC(C)=O)[C@@]2(C(=O)OC)CO[C@H]3[C@@H](O)[C@@](C)([C@]45O[C@@]4(C)[C@@H]4C[C@H]5O[C@@H]5OC=C[C@@]54O)[C@H]4[C@]1(CO[C@]4(O)C(=O)OC)[C@@H]32` [AZADIRACHTIN A]?
A: Activity (Epilachna [1]): Active; Activity (Epilachna [2]): inactive; ED50 (Epilachna [3]): 0.72 microg/cm2; LD50 (Epilachna [4]): 1.24 microg/cm2; Activity (Epilachna [5]): Active

Q: For `CC(=O)O[C@@H]1C[C@H](O)[C@@]23COC(O)[C@]1(C)[C@@H]2C[C@@H](O)[C@]1(C)[C@@H]3[C@H](O)C(=O)[C@@]2(C)[C@H](c3ccoc3)C[C@H]3O[C@@]312` (stereo partly drawn) [MELIARTENIN], which Activity (Epilachna [6]) is on record?
A: Active

Q: And the Activity (Epilachna [2])?
A: Active

Q: And the ED50 (Epilachna [3])?
A: 0.8 microg/cm2

Q: And the LD50 (Epilachna [4])?
A: 0.76 microg/cm2

Q: And the Activity (Epilachna [5])?
A: Active

Q: What about the Activity (Epilachna [7]) of the same molecule?
A: Active

Q: And the mortality (Epilachna [8])?
A: 20%

Q: For `CC(=O)O[C@@H]1C[C@H](O)[C@@]23CO[C@@H](O)[C@]1(C)[C@@H]2C[C@@H](O)[C@]1(C)[C@@H]3C(=O)[C@H](OC(C)=O)[C@@]2(C)[C@H](c3ccoc3)C[C@H]3O[C@]321` [TOOSENDANIN], which ED50 (Epilachna [3]) is on record?
A: 3.69 microg/cm2
